Screening data from PubChem.
Rows were chosen to be rich in hits. Some 3.5% of all compounds tested hit in one or more screens of this group.
MrgX1 allo act – human MrgX1 positive allosteric modulation, primary screen; MrgX1-HEK293, Fluo-4 calcium flux, FDSS; active compounds read high; B-score at 10 µM; 0.63% of 310,000 active; AID 588675;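 active means plate-corrected calcium response at least 3 library SD above typical, normal starting fluorescence, not activating the receptor alone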;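 further: compound read alongside a low EC10 to EC30 dose of BAM8-22 agonist; peak minus trough fluorescence over baseline measured at the second addition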
Target sequence (Q96LB2 whole entry, looked up): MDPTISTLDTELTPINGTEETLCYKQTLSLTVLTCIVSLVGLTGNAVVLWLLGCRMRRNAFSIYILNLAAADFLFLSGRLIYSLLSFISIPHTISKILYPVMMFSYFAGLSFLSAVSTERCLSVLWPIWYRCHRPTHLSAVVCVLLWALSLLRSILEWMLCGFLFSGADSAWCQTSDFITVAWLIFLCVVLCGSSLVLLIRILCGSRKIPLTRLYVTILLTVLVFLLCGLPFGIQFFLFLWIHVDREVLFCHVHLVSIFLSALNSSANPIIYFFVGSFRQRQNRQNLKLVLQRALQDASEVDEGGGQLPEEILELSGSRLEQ
RGS4 act – RGS4 potentiation or activation. HEK293 M3R/inducible RGS4, carbachol calcium flux Fluo4; active compounds read low. B-score at 10 µM. 0.92% of 310,000 active. AID 463111;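 active means B-score of the integrated calcium signal more than 4 SD below the library mean, with starting fluorescence not abnormally high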;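 further: negative B-score means reduced calcium response which marks RGS4 activation or potentiation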
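Material: Inducible-RGS4 HEK293 cells carrying M3 receptor; also added: carbachol at ECmax as muscarinic agonist stimulus; incubation: compound preincubation 20 min at room temperature before agonist; signal: Fluo4-AM (2 µM) calcium-flux fluorescence, kinetic read; measure: integrated calcium ratio converted to B score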
RGS4 inh – human RGS4 inhibition | P49798 | HEK293 M3R/RGS4 inducible, Fluo-4 calcium flux; active compounds read high; triggered by carbachol at its EC20 | B-score at 10 µM | 0.45% of 310,000 active | AID 463165;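 active means B-score, a plate-corrected calcium signal, over three deviations above library mean, with baseline fluorescence within five deviations of library mean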;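 further: RGS4 expression induced by doxycycline in cells with stable M3 receptor; B-score is computed from the integrated fluorescence ratio over baseline after carbachol; higher B-score means a larger calcium signal and so more RGS4 inhibition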
Target sequence (P49798 whole entry, looked up): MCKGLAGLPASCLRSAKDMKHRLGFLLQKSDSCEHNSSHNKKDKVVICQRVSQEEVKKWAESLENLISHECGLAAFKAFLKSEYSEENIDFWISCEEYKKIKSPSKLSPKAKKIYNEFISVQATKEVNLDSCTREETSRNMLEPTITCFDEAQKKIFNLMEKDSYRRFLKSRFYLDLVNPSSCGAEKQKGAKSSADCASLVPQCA
MrgX1 antagonist – human MrgX1 receptor antagonism, primary screen. MRGX1-HEK293 calcium flux, Fluo-4, BAM8-22 antagonism; active compounds read low. B-score at 10 µM. AID 588676. 1.3% of 310,000 active;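 active means calcium-response B-score plate-corrected more than 3 library SD below zero, starting fluorescence within 5 deviations, no agonist response on first addition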;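 further: peak minus trough fluorescence over baseline after final BAM8-22 challenge near maximal dose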
MrgX1 ag – agonists of human MrgX1 receptor; Q96LB2; MrgX1-HEK293 cells, Fluo-4 calcium fluorescence, agonist mode; active compounds read high; B-score at 10 µM; 0.44% of 310,000 active;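 active means calcium response B-score plate-corrected fluorescence ratio at least 3 library SD, with starting fluorescence B-score inside 5 SD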
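Assay system: stable human MrgX1 HEK293 cell line. Quantity: 15,000 cells per well. Schedule: cells plated overnight, dye loaded 0.5 h 37 °C, 0.5 h room temperature. Detection: Fluo-4 NW calcium-flux fluorescence, kinetic read. Read-out basis: peak-minus-minimum fluorescence over baseline, converted to B scores. Control set: positive and negative control wells on each plate.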
MrgX1 antag conf – human MrgX1 receptor antagonism, re-confirmation screen; 19% of 2,300 active; remaining BAM8-22 calcium response % of control (active compounds read low), % at 10 µM; MrgX1-HEK293, BAM8-22 calcium flux, Fluo-4; active compounds read low; shares compounds with MrgX1 antagonist;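 active means remaining agonist calcium response no higher than 100% minus 3 SD of agonist-only control wells, with starting fluorescence near control levels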;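 further: agonist BAM8-22 given at a near maximal EC90 to ECmax level; peak minus minimum fluorescence divided by baseline after agonist addition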
HEK293 Ca flux – counter-screen for MrgX1 antagonists: effect in parental HEK293 cells. shares compounds with MrgX1 antagonist. Fluo-4 calcium fluorescence, FDSS. fluorescence ratio F(max-min)/F0 at 10 µM. 2% of 4,000 active. AID 624111;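 active means duplicate-averaged calcium fluorescence ratio at least three times the standard deviation of buffer wells, a nonspecific response in parental cells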
HEK293 Ca counter – counter-screen for MrgX1 allosteric activators: effect in parental HEK293 cells; shares compounds with MrgX1 antagonist; 0.4% of 4,000 active; fluorescence ratio F(max-min)/F0 at 10 µM; AID 624114; parental HEK293 calcium flux, Fluo-4 fluorescence ratio; active compounds read high;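 active means calcium fluorescence ratio, averaged over duplicates, at least 3 SD of the buffer-well ratio, meaning a nonspecific response in receptor-free cells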;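 further: untransfected parental HEK293 lacking MrgX1 used as counterscreen for MrgX1 allosteric activators; fluorescence change taken during the second addition on a kinetic imager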
HEK293 Ca cntr2 – counter-screen for MrgX1 activators: effect in parental HEK293 cells. AID 624115. Fluo-4 calcium fluorescence (FDSS); active compounds read high. shares compounds with MrgX1 antagonist. fluorescence ratio F(max-min)/F0 at 10 µM. 8.7% of 4,000 active;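 active means calcium fluorescence ratio at least three times the spread of buffer wells, meaning a non-specific response in parental cells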
Active calls of the source: *.

`CC1CCN(C(=O)c2[nH]cnc2C(=O)NCC(=O)OCc2ccccc2)CC1` gave MrgX1 allo act inactive, RGS4 act inactive, RGS4 inh inactive, MrgX1 antagonist inactive and MrgX1 ag inactive.
CCOC(=O)C1CCCN(S(=O)(=O)c2cc3c4c(c2)CCN4C(=O)CC3)C1 (stereo not drawn) was read as MrgX1 allo act inactive, RGS4 act inactive, RGS4 inh inactive, MrgX1 antagonist -4.8*, MrgX1 ag inactive, MrgX1 antag conf inactive, HEK293 Ca flux inactive, HEK293 Ca counter inactive and HEK293 Ca cntr2 inactive.
For CC(C)CN=C(NS(=O)(=O)c1ccccc1)C(Cl)(Cl)Cl the results were MrgX1 allo act inactive, RGS4 act inactive, RGS4 inh inactive, MrgX1 antagonist inactive and MrgX1 ag inactive.
O=C(NC1CCS(=O)(=O)C1)OC1CCCCC1 (stereo not drawn) was read as MrgX1 allo act inactive, RGS4 act inactive, RGS4 inh inactive, MrgX1 antagonist inactive and MrgX1 ag inactive.
`CCOC(=O)Cc1nnc(Nc2cccc(O)c2)c2ccccc12` gave MrgX1 allo act inactive, RGS4 act inactive, RGS4 inh inactive, MrgX1 antagonist -6.3*, MrgX1 ag inactive, MrgX1 antag conf inactive, HEK293 Ca flux inactive, HEK293 Ca counter inactive and HEK293 Ca cntr2 inactive.
`COc1cccc(NC(=O)c2ccccc2Br)c1` gave MrgX1 allo act inactive, RGS4 act inactive, RGS4 inh inactive, MrgX1 antagonist inactive and MrgX1 ag inactive.
Screening C=CCOC(=O)C1=C(C)N(C)C(=O)NC1c1cc2c(cc1Br)OCO2 (stereo not drawn) returned MrgX1 allo act inactive, RGS4 act inactive, RGS4 inh inactive, MrgX1 antagonist -4.7*, MrgX1 ag inactive, MrgX1 antag conf 85%*, HEK293 Ca flux inactive, HEK293 Ca counter inactive and HEK293 Ca cntr2 inactive.
For COc1ccc(-c2csc(NC(=O)C3CCN(c4ncnc5sc(C)c(C)c45)CC3)n2)cc1OC the results were MrgX1 allo act inactive, RGS4 act inactive, RGS4 inh inactive, MrgX1 antagonist -6*, MrgX1 ag inactive, MrgX1 antag conf 79%*, HEK293 Ca flux inactive, HEK293 Ca counter inactive and HEK293 Ca cntr2 inactive.
Screening O=C(NNC(=S)NC1CCCCC1)c1ccc2c(c1)OCO2 returned MrgX1 allo act inactive, RGS4 act inactive, RGS4 inh inactive, MrgX1 antagonist inactive and MrgX1 ag inactive.
For Cc1sc2nc(SCC(=O)N3CCCCC3)[nH]c(=O)c2c1C the results were MrgX1 allo act inactive, RGS4 act inactive, RGS4 inh inactive, MrgX1 antagonist -7.3*, MrgX1 ag inactive, MrgX1 antag conf inactive, HEK293 Ca flux inactive, HEK293 Ca counter inactive and HEK293 Ca cntr2 inactive.
Screening CCCOC(=O)Cn1cnc2scc(-c3ccc(C)cc3)c2c1=O returned MrgX1 allo act inactive, RGS4 act inactive, RGS4 inh inactive, MrgX1 antagonist inactive and MrgX1 ag inactive.
`CCOC(=O)c1cnc2c(cnn2C)c1Oc1ccc(OC)cc1` gave MrgX1 allo act inactive, RGS4 act inactive, RGS4 inh inactive, MrgX1 antagonist inactive and MrgX1 ag inactive.
`CN(C)S(=O)(=O)N1CCC(Oc2cccc(C(=O)NC3CCCCC3)c2)CC1` gave MrgX1 allo act inactive, RGS4 act inactive, RGS4 inh inactive, MrgX1 antagonist inactive and MrgX1 ag inactive.
